Reference: ChEMBL document CHEMBL3853352, “Anti-tubercular activities of 5,6,7,8-tetrahydrobenzo[4,5]thieno[2,3-d]pyrimidin-4-amine analogues endowed with high activity toward non-replicative Mycobacterium tuberculosis” (Bioorg Med Chem, 2016)
Converted amounts (≈) assume the structure as drawn.

What was measured:
[1] = tested on: Mycobacterium tuberculosis; assay: Antimycobacterial activity against Mycobacterium tuberculosis H37Rv after 7 days by MABA; type: functional; details: 168 h
Summary of the method: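 M. tuberculosis H37Rv inoculum taken from fresh LJ medium, resuspended in 7H9-S (7H9, 0.1% casitone, 0.5% glycerol, OADC), adjusted to McFarland No. 1 and diluted 1:20. Serial two-fold drug dilutions in 7H9-S, with growth and sterile controls. Incubated 7 days at 37 °C in normal atmosphere, then alamar blue added and incubated overnight. MIC = lowest concentration preventing the blue-to-pink change.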

[2] = tested on: Mycobacterium tuberculosis; assay: Antimycobacterial activity against dormant stage of Mycobacterium tuberculosis H37Rv assessed as reduction in bacterial growth under nutrient starved conditions at 10 ug/ml for 7 days measured after 28 days; type: functional
Summary of the method: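 H37Rv grown in 7H9/OADC, washed twice and resuspended in PBS, then held in sealed bottles at 37 °C for 6 weeks. Starved cultures exposed to compound at 10 ug/ml for 7 days. Cells diluted 10-fold serially to 10^-6 in 7H9/OADC and plated in triplicate. Incubated 28 days at 37 °C without agitation; wells with visible growth scored positive and MPN calculated.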

[3] = target: T1, L-lysine-epsilon aminotransferase (Mycobacterium tuberculosis) (UniProt P9WQ77); assay: Inhibition of Mycobacterium tuberculosis LAT at 25 uM
T1 sequence (whole entry): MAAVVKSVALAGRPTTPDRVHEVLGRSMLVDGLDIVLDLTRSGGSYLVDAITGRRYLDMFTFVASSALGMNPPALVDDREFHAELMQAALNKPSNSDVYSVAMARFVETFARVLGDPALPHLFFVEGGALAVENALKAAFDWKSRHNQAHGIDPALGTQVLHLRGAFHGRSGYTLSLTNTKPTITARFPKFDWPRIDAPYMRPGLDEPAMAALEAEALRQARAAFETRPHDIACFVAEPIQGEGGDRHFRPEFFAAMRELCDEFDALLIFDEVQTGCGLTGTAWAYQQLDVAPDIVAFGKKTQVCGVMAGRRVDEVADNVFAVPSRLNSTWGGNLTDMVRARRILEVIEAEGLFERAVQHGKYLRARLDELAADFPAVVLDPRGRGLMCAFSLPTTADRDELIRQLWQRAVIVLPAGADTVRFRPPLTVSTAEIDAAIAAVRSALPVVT

[4] = Inhibition of Mycobacterium tuberculosis ADH assessed as decrease in conversion of L-alanine to pyruvate by measuring NADH by spectrophotometry; set-up: species or system Mycobacterium tuberculosis H37Rv
Summary of the method: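 Mtb L-AlaDH oxidative deamination of L-alanine to pyruvate at 37 °C. NADH formation read at 340 nm. Compounds tested from 25 µM to 0.5 µM. Background read from the reaction mixture without enzyme. IC50 values calculated from the concentration series.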

[5] = Cytotoxicity against mouse RAW264.7 cells assessed as inhibition of cell proliferation at 50 ug/ml after 48 hrs by MTT assay; type: toxicity
Summary of the method: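 RAW 264.7 mouse macrophages grown in RPMI with 10% FBS and penicillin/streptomycin, then seeded at about 5000 cells/well on poly-L-lysine-coated plates. Pre-incubated 24 h at 37 °C, 5% CO2, then exposed to compound for 48 h. MTT (0.5 mg/ml) added for 3 h and formazan read at 595 nm.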

[6] = tested on: Mycobacterium tuberculosis H37Rv; assay: Inhibition of Mycobacterium tuberculosis ADH assessed as decrease in conversion of L-alanine to pyruvate at 25 uM by measuring NADH by spectrophotometry

SMILES	MIC [1] [µM]	fold change (FC) [2]	inhibition [3] [%]	IC50 [4] [µM]	inhibition at 48 h, 50 ug/ml [5] [%]	inhibition [6] [%]
Brc1ccc(Nc2nc(C3CC3)nc3sc4c(c23)CCCC4)cc1	15.6 (≈ 6.25 µg/mL)	>1	< 50	8.93	33.4	50
CO[C@H]1/C=C/O[C@@]2(C)Oc3c(C)c(O)c4c(O)c(c(/C=N/N5CCN(C)CC5)c(O)c4c3C2=O)NC(=O)/C(C)=C\C=C\[C@H](C)[C@H](O)[C@@H](C)[C@@H](O)[C@@H](C)[C@H](OC(C)=O)[C@@H]1C [RIFAMPIN]	0.23 (≈ 0.189 µg/mL)	2		> 25	9.56	
Clc1ccc(Nc2nc(-c3ccccc3)nc3sc4c(c23)CCCC4)cc1	63.8 (≈ 25 µg/mL)	>1	< 50	2.72	20.8	50
COc1c(N2C[C@@H]3CCCN[C@@H]3C2)c(F)cc2c(=O)c(C(=O)O)cn(C3CC3)c12 [MOXIFLOXACIN]	1.26 (≈ 0.506 µg/mL)	2.7		> 25		
CCc1nc(NCc2ccccc2)c2c3c(sc2n1)CCCC3	38.6 (≈ 12.5 µg/mL)	>1	< 50	6.03	7.05	50
Brc1ccc(Nc2nc(-c3ccccc3)nc3sc4c(c23)CCCC4)cc1	28.6 (≈ 12.5 µg/mL)	>1	< 50	8.7	20.4	50
CCc1nc(Nc2c(C)cccc2C)c2c3c(sc2n1)CCCC3	18.5 (≈ 6.25 µg/mL)	>1	< 50	5.02	26.5	50
c1ccc(CNc2nc(C3CC3)nc3sc4c(c23)CCCC4)cc1	18.6 (≈ 6.25 µg/mL)	>1	< 50	4.23	23.1	50
c1ccc(CCNc2nc(-c3ccccc3)nc3sc4c(c23)CCCC4)cc1	64.8 (≈ 25 µg/mL)	>1	< 50	5.6	24.6	50
Cc1ccc(Nc2nc(C3CC3)nc3sc4c(c23)CCCC4)c(C)c1	71.5 (≈ 25 µg/mL)	>1	< 50	9	23.9	50
CCc1nc(Nc2ccc(Br)cc2)c2c3c(sc2n1)CCCC3	32.2 (≈ 12.5 µg/mL)	>1	< 50	6.54	12.6	50
Cc1ccc(C)c(Nc2nc(C3CC3)nc3sc4c(c23)CCCC4)c1	35.8 (≈ 12.5 µg/mL)	>1	< 50	2.07	16.3	50
Cc1ccc(Nc2nc(-c3ccccc3)nc3sc4c(c23)CCCC4)c(C)c1	16.2 (≈ 6.25 µg/mL)	>1	< 50	9.96	7.97	50
CCc1nc(Nc2ccc(C)cc2)c2c3c(sc2n1)CCCC3	77.3 (≈ 25 µg/mL)	>1	< 50	3.26	15.6	50
CCc1nc(Nc2ccc(F)cc2)c2c3c(sc2n1)CCCC3	38.2 (≈ 12.5 µg/mL)	>1	< 50	6.05	14	50
c1ccc(CNc2nc(-c3ccccc3)nc3sc4c(c23)CCCC4)cc1	33.6 (≈ 12.5 µg/mL)	>1	< 50	9.68	26.5	50
Clc1ccc(Nc2nc(C3CC3)nc3sc4c(c23)CCCC4)cc1	8.78 (≈ 3.12 µg/mL)		< 50	11.1	15.5	50
CCc1nc(Nc2ccc(Cl)cc2)c2c3c(sc2n1)CCCC3	18.2 (≈ 6.25 µg/mL)	>1	< 50	4.94	15.6	50

SMILES	MIC [1] [µM]	fold change (FC) [2]	inhibition [3] [%]	IC50 [4] [µM]	inhibition at 48 h, 50 ug/ml [5] [%]	inhibition [6] [%]
COc1ccc(Nc2nc(-c3ccccc3)nc3sc4c(c23)CCCC4)cc1	16.1 (≈ 6.25 µg/mL)	>1	< 50	8.72	28.2	50
Cc1ccc(C)c(Nc2nc(-c3ccccc3)nc3sc4c(c23)CCCC4)c1	2.02 (≈ 0.779 µg/mL)	>1	< 50	5.82	3.23	50
CCc1nc(Nc2ccc(OC)cc2)c2c3c(sc2n1)CCCC3	73.7 (≈ 25 µg/mL)	>1	< 50	4.68	15.2	50
c1ccc(Nc2nc(C3CC3)nc3sc4c(c23)CCCC4)cc1	9.72 (≈ 3.12 µg/mL)		< 50	> 25	8.8	
CCc1nc(Nc2ccccc2)c2c3c(sc2n1)CCCC3	20.2 (≈ 6.25 µg/mL)	>1	< 50	15.1	7.82	50
CC[C@@H](CO)NCCN[C@@H](CC)CO [ETHAMBUTOL]	7.64 (≈ 1.56 µg/mL)			> 25		
NNC(=O)c1ccncc1 [ISONIAZID]	0.66 (≈ 0.0905 µg/mL)	1.2		> 25	12.2	
Fc1ccc(Nc2nc(-c3ccccc3)nc3sc4c(c23)CCCC4)cc1	33.3 (≈ 12.5 µg/mL)		< 50	12.2	33.4	50
c1ccc(CCNc2nc(C3CC3)nc3sc4c(c23)CCCC4)cc1	35.8 (≈ 12.5 µg/mL)		< 50	17	17.4	50
CCc1nc(Nc2ccc(C)cc2C)c2c3c(sc2n1)CCCC3	74.1 (≈ 25 µg/mL)	>1	< 50	7.41	9.65	50
Fc1ccc(Nc2nc(C3CC3)nc3sc4c(c23)CCCC4)cc1	36.8 (≈ 12.5 µg/mL)	>1	< 50	8.91	4.82	
Cc1cccc(C)c1Nc1nc(C2CC2)nc2sc3c(c12)CCCC3	17.9 (≈ 6.25 µg/mL)	>1	< 50	7.55	13.5	50
Cc1ccc(Nc2nc(C3CC3)nc3sc4c(c23)CCCC4)cc1	74.5 (≈ 25 µg/mL)		< 50	13.4	16.2	50
Cc1cccc(C)c1Nc1nc(-c2ccccc2)nc2sc3c(c12)CCCC3	8.11 (≈ 3.13 µg/mL)	>1	< 50	8.82	25.5	50
Cc1ccc(Nc2nc(-c3ccccc3)nc3sc4c(c23)CCCC4)cc1	33.6 (≈ 12.5 µg/mL)	>1	< 50	7.97	41.1	50
c1ccc(Nc2nc(-c3ccccc3)nc3sc4c(c23)CCCC4)cc1	4.36 (≈ 1.56 µg/mL)	>1	< 50	11.4	7.15	50
COc1ccc(Nc2nc(C3CC3)nc3sc4c(c23)CCCC4)cc1	17.8 (≈ 6.25 µg/mL)	>1	< 50	> 25	34.4	
CCc1nc(Nc2cc(C)ccc2C)c2c3c(sc2n1)CCCC3	74.1 (≈ 25 µg/mL)		< 50	> 25	29.9	
